Source: ChEMBL document CHEMBL1955737, “Diarylpyrimidine-dihydrobenzyloxopyrimidine hybrids: new, wide-spectrum anti-HIV-1 agents active at (sub)-nanomolar level” (J Med Chem, 2011)
pEC50: −log10 of the molar value.

Legend:
[1] = tested on: Human immunodeficiency virus type 1 reverse transcriptase (Human immunodeficiency virus 1), Q72547 [Y181I]
[2] = tested on: Human immunodeficiency virus 1; experiment: Resistance ratio of EC50 for HIV 1 harboring reverse transcriptase Y181C mutant infected in human MT4 cells to EC50 for wild type HIV 1 NL4-3 infected in human MT4 cells; type: functional
Method in brief: (§1)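 Fold change is the EC50 against the mutant strain (K103N, Y181C, Y188L or IRLL98) divided by the EC50 against wild-type NL4-3. Both EC50s come from MT-4 cells infected in the presence of a range of drug concentrations, with MTT viability read at day 5. Values are means of at least two experiments.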

[3] = tested on: Human immunodeficiency virus 1; experiment: Ratio of ID50 for HIV 1 reverse transcriptase Y181I mutant to ID50 for wild type HIV 1 NL4-3 reverse transcriptase
Method in brief: (§2)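 Recombinant HIV-1 RT (wild type or K103N, L100I, Y181I or Y188L), purified to >95%, at 2-4 nM. RNA-dependent DNA polymerase assay with 0.5 μg poly(rA)/oligo(dT) 10:1 (0.3 μM 3'-OH ends) and 10 μM [3H]dTTP in 8% final DMSO. Initial velocities were taken from aliquots sampled every 2 min. […] The ratio is mutant ID50 over wild-type ID50. Means of at least three experiments.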

[4] = Selectivity index, ratio of CC50 for human MT4 cells to EC50 for HIV 1 NL4-3; type: toxicity, cell-based; conditions: read-out: Ratio CC50/EC50
Method in brief: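 CC50 from mock-infected MT-4 cells and EC50 against HIV-1 NL4-3 in infected MT-4 cells, both by day-5 MTT viability read-out; index computed as CC50/EC50(NL4-3); means of at least two experiments.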

[5] = tested on: Human immunodeficiency virus 1; experiment: Ratio of ID50 for HIV 1 reverse transcriptase Y188L mutant to ID50 for wild type HIV 1 NL4-3 reverse transcriptase
Method in brief: as §2

[6] = tested on: Human immunodeficiency virus type 1 reverse transcriptase (Human immunodeficiency virus 1), Q72547 [K103N]
[7] = tested on: Human immunodeficiency virus type 1 reverse transcriptase (Human immunodeficiency virus 1), Q72547 [L100I]
[8] = tested on: Human immunodeficiency virus 1; experiment: Ratio of ID50 for HIV 1 reverse transcriptase K103N mutant to ID50 for wild type HIV 1 NL4-3 reverse transcriptase
Method in brief: as §2

[9] = tested on: Human immunodeficiency virus 1; experiment: Antiviral activity against HIV 1 harboring reverse transcriptase K103N mutant infected in human MT4 cells assessed as inhibition of virus-induced cytopathic effect after 5 days by MTT assay; type: functional, organism-based; conditions: Human immunodeficiency virus 1, MT4, 120 h
[10] = Cytotoxicity against human MT4 cells assessed as cell viability by MTT assay; type: cell-based
[11] = tested on: Human immunodeficiency virus 1; experiment: Resistance ratio of EC50 for HIV 1 harboring reverse transcriptase K103N mutant infected in human MT4 cells to EC50 for wild type HIV 1 NL4-3 infected in human MT4 cells; type: functional
Method in brief: as §1

[12] = tested on: Human immunodeficiency virus 1; experiment: Antiviral activity against wild type HIV 1 NL4-3 infected in human MT4 cells assessed as inhibition of virus-induced cytopathic effect after 5 days by MTT assay; type: functional, organism-based; conditions: Human immunodeficiency virus 1, NL4-3, MT4, 120 h
[13] = tested on: Human immunodeficiency virus 1; experiment: Ratio of ID50 for HIV 1 reverse transcriptase L100I mutant to ID50 for wild type HIV 1 NL4-3 reverse transcriptase
Method in brief: as §2

[14] = tested on: Human immunodeficiency virus 1; experiment: Resistance ratio of EC50 for HIV 1 harboring reverse transcriptase Y188L mutant infected in human MT4 cells to EC50 for wild type HIV 1 NL4-3 infected in human MT4 cells; type: functional
Method in brief: as §1

[15] = molecular target: Human immunodeficiency virus type 1 reverse transcriptase (Human immunodeficiency virus 1) (UniProt Q72547)
[16] = tested on: Human immunodeficiency virus 1; experiment: Antiviral activity against HIV 1 harboring reverse transcriptase Y188L mutant infected in human MT4 cells assessed as inhibition of virus-induced cytopathic effect after 5 days by MTT assay; type: functional, organism-based; conditions: Human immunodeficiency virus 1, MT4, 120 h
[17] = tested on: Human immunodeficiency virus 1; experiment: Antiviral activity against HIV 1 harboring reverse transcriptase Y181C mutant infected in human MT4 cells assessed as inhibition of virus-induced cytopathic effect after 5 days by MTT assay; type: functional, organism-based; conditions: Human immunodeficiency virus 1, MT4, 120 h
Method in brief: (§3)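 MT-4 cells (NIH AIDS Reagent Program) infected with the mutant HIV-1 strain in the presence of a range of drug concentrations. Mutant strains were from the MRC Centralised Facility for AIDS Reagents; IRLL98 carries K101Q, Y181C and G190A. Viable cells were counted by MTT colorimetry at day 5 post-infection. […] Values are means of at least two experiments.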

[18] = tested on: Human immunodeficiency virus 1; experiment: Antiviral activity against multidrug-resistant HIV 1 IRLL98 harboring reverse transcriptase K101Q/Y181C/G190a mutant infected in human MT4 cells assessed as virus-induced cytopathic effect after 5 days by MTT assay; type: functional, organism-based; conditions: Human immunodeficiency virus 1, IRLL98, MT4, 120 h
Method in brief: as §3

[19] = Ratio of TMC120 CC50 to compound CC50 for human MT4 cells; type: ADME, cell-based
MT4 = experiment: Ratio of MC1220 CC50 to compound CC50 for human MT4 cells; type: ADME, cell-based
[20] = tested on: Human immunodeficiency virus 1; experiment: Ratio of efavirenz EC50 to compound EC50 for wild type HIV 1 NL4-3 infected in human MT4 cells; type: functional

| Structure (SMILES) | ID50 [1] [nM] | Ratio EC50 [2] | Ratio [3] | selectivity ratio [4] | Ratio [5] | ID50 [6] [nM] | ID50 [7] [nM] | Ratio [8] | pEC50 [9] | CC50 [10] [nM] | Ratio EC50 [11] | pEC50 [12] | Ratio [13] | Ratio EC50 [14] | ID50 [15] [nM] | pEC50 [16] | pEC50 [17] | other results |
| --- | --- | --- | --- | --- | --- | --- | --- | --- | --- | --- | --- | --- | --- | --- | --- | --- | --- | --- |
| Cc1c(C(C)c2c(F)cccc2F)nc(Nc2ccc(C#N)cc2)[nH]c1=O (stereo not given) | 1400 | 16 | 3500 | 367 | 172 | 125 | 1000 | 312 | 7.21 | 1060 | 21 | 8.54 | 2500 | 79 | 0.4 | 6.64 | 7.34 |  |
| N#Cc1ccc(Nc2nc(Cc3c(F)cccc3F)cc(=O)[nH]2)cc1 | 56000 | 1 | 70000 | > 7.3 | 1550 | 2600 | 1600 | 3250 | 6.54 | > 2500 | 0.8 | 6.46 | 2000 |  | 0.8 | < 5.60 | 6.46 |  |
| CC(c1cc(Cl)nc(Nc2ccc(C#N)cc2)n1)c1c(F)cccc1F (stereo not given) | 28600 | 102 | 2380 | > 1800 | 237 | 286 |  | 24 | 7.29 | > 2700 | 34 | 8.82 |  | 557 | 12 | 6.08 | 6.81 |  |
| Cc1cc(C)c(Nc2ccnc(Nc3ccc(C#N)cc3)n2)c(C)c1 [DAPIVIRINE] | > 1000 |  |  |  |  | 100 |  |  | 8.92 | 3040 |  | 10.52 |  |  | 7 |  | 8.92 | pEC50 [18]: 9.52 |
| CC(c1ccnc(Nc2ccc(C#N)cc2)n1)c1c(F)cccc1F (stereo not given) | 5910 | 89 | 656 | 75000 | 85 | 248 | 664 | 28 | 7.56 | 37500 | 55 | 9.30 | 74 | 200 | 9 | 7.00 | 7.35 |  |
| CC(c1cc(N)nc(Nc2ccc(C#N)cc2)n1)c1c(F)cccc1F (stereo not given) | 11100 | 149 | 1010 | 154000 | 147 | 109 | 765 | 10 | 8.09 | 46100 | 27 | 9.52 | 69 | 222 | 11 | 7.18 | 7.35 | selectivity ratio [19]: > 10; Ratio (MT4): 2.5; Ratio EC50 [20]: >10 |
| N#Cc1ccc(Nc2nc(N)cc(Cc3c(F)cccc3F)n2)cc1 | 17300 | 238 | 1570 | 149000 | 280 | 169 | 1510 | 15 | 7.85 | 44600 | 47 | 9.52 | 137 | 361 | 11 | 6.97 | 7.15 | selectivity ratio [19]: > 10; Ratio (MT4): 2.5; Ratio EC50 [20]: >10 |
| N#Cc1ccc(Nc2nccc(Cc3c(F)cccc3F)n2)cc1 | 7470 | 120 | 1250 | > 155000 | 306 | 500 | 671 | 83 | 7.17 | > 77600 | 136 | 9.30 | 112 | 450 | 6 | 6.65 | 7.22 |  |
| Cc1cnc(Nc2ccc(C#N)cc2)nc1C(C)c1c(F)cccc1F (stereo not given) | 5000 | 71 | 725 | 119000 | 43 | 154 | 128 | 22 | 7.28 | 71400 | 86 | 9.22 | 19 | 52 | 6.9 | 7.50 | 7.37 |  |
| N#Cc1ccc(Nc2nc(Cl)cc(Cc3c(F)cccc3F)n2)cc1 | > 80000 | 42 |  | > 209 |  | 4360 |  | 74 | 6.77 | > 2800 | 13 | 7.87 |  | 105 | 59 | 5.85 | 6.25 |  |
| Cc1cnc(Nc2ccc(C#N)cc2)nc1Cc1c(F)cccc1F | > 80000 | 108 |  | > 22500 |  | 262 | 2960 | 29 | 7.05 | > 74300 | 27 | 8.48 | 329 | 308 | 9 | 5.99 | 6.45 |  |
| Cc1c(Cc2c(F)cccc2F)nc(Nc2ccc(C#N)cc2)[nH]c1=O | > 80000 |  |  | > 11.6 |  | 21400 |  | 107 | 5.86 | > 2840 | 6 | 6.61 |  |  | 200 | < 5.55 | < 5.55 |  |
| Cc1c(C(C)c2c(F)cccc2F)nc(N(C)C)[nH]c1=O (stereo not given) | 4000 |  | 40 |  | 5 | 500 | 1000 | 5 |  | > 17000 |  |  | 10 |  | 100 |  |  | pEC50 [18]: 6.69 |
| Cc1ccnc2c1NC(=O)c1cccnc1N2C1CC1 [NEVIRAPINE] | 35000 |  |  |  |  |  |  |  | 5.21 | 7510 |  |  |  |  |  | < 5.12 | < 5.12 | pEC50 [18]: < 4.72 |
| CC(c1cc(=O)[nH]c(Nc2ccc(C#N)cc2)n1)c1c(F)cccc1F (stereo not given) | 12300 | 10 | 438 | > 312 | 149 | 347 |  | 12 | 7.25 | > 2840 | 6 | 8.04 |  | 72 | 28 | 6.19 | 7.06 |  |
| O=C1Nc2ccc(Cl)cc2[C@@](C#CC2CC2)(C(F)(F)F)O1 [EFAVIRENZ] |  |  |  |  |  |  |  |  | 6.46 | 3170 |  | 8.50 |  |  |  |  | 8.00 | pEC50 [18]: 6.20 |
| Cc1c(Cl)nc(Nc2ccc(C#N)cc2)nc1Cc1c(F)cccc1F | > 40000 | 80 |  | > 125 | 371 | 445 |  | 26 | 6.13 | > 2700 | 23 | 7.67 |  |  | 17 | < 5.57 | 5.60 |  |
